Compound activity deposited in PubChem BioAssay by Sanford-Burnham Center for Chemical Genomics.
Apaf-1 act: activators of human Apaf-1 apoptosome | O14727 | Apaf-1 apoptosome caspase-3 activation, DEVD-Rh110 fluorescence; stronger effect = lower value | activity change, negative = activation, % at 20 µM | 330,000 tested, 0.31% active;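 active = activity change at or below -40% at 20 µM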
Target sequence (O14727 whole entry, looked up): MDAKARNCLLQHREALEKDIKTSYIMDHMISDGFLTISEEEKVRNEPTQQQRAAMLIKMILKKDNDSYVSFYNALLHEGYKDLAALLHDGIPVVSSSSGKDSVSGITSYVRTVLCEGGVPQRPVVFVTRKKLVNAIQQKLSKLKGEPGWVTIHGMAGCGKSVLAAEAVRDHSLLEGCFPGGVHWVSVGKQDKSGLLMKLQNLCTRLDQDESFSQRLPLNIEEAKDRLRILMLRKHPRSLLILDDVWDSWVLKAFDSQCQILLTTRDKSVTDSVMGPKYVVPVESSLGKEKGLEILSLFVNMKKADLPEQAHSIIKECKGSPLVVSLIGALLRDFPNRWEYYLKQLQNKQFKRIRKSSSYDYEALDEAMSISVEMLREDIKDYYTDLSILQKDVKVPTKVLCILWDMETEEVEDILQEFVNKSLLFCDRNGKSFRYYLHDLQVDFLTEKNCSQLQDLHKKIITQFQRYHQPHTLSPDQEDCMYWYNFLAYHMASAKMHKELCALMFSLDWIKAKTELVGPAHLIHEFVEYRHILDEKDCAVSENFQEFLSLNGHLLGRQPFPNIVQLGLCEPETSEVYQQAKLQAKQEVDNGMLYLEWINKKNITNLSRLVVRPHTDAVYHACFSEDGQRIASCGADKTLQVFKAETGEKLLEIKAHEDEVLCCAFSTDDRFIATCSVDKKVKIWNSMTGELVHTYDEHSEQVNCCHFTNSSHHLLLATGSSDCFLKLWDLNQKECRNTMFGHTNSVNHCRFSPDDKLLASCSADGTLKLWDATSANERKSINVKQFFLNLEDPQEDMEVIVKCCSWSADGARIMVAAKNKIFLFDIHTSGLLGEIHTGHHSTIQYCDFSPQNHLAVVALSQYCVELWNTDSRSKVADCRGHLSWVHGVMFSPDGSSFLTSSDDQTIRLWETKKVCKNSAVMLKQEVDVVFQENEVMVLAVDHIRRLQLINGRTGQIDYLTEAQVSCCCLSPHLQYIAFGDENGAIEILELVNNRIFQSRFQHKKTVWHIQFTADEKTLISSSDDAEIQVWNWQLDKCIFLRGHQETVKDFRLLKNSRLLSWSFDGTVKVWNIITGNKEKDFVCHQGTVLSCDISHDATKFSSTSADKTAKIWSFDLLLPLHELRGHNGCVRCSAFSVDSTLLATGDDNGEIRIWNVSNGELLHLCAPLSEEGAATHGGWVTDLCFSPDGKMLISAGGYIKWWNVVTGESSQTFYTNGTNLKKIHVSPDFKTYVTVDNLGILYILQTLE
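System: Reconstituted apoptosome of Apaf-1, cytochrome c, caspase-9, procaspase-3 | Reagent: dATP, cytochrome c, and (Z-DEVD)2-Rh110 caspase-3 substrate | Times: 30 min compound preincubation and 50 min reaction, both room temperature | Detection: Caspase-3-released Rh110 fluorescence, 540 nm emission, 480 nm excitation | Measure: Caspase-3 activity via Apaf-1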
Rh110 act interf: counter-screen for Apaf-1 activators: fluorescence interference; AID 504616; Rh110 fluorescence interference, quenched caspase reaction, Ex480/Em540; shares compounds with Apaf-1 act; fluorescence interference (activity change), % at 20 µM, hits read low; 980 tested, under 10 active;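 active = mean activity change at or below -40% when tested at 20 µM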
Apaf-1 act conf: confirmation of human Apaf-1 activators | shares compounds with Apaf-1 act | reconstituted apoptosome caspase-3 activity, DEVD-Rh110 fluorescence; stronger effect = lower value | activity change, negative = activation, % at 20 µM | 980 tested, 5% active;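 active = mean activity change at or below -40%, meaning activation of 40% or more, at 20 µM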
Fluor interf act: Apaf-1 activator counter-screen fluorescence artifact | AID 588592 | 55 tested, under 10 active | shares compounds with Apaf-1 act | fluorescence interference counterscreen, Apaf-1 activator assay | EC50, µM; call rule not given here
The depositor's hits bear a star; . = no result shown. Only a sample is shown.

SMILES | Apaf-1 act | Rh110 act interf | Apaf-1 act conf | others
CN(CC(=O)Nc1ccc(F)cc1)C(=O)C1CC(=O)N(Cc2ccccc2)C1 (configuration not stated) | 43.6 | . | .
CCCc1[nH]nc2c1C(c1ccc(OC)c(CSC3=NCCS3)c1)C(C#N)=C(N)O2 (configuration not stated) | 41.0 | . | .
Nc1c(N2CCCC2)cc(Cl)c2nonc12 | 95.7 | . | .
COc1cccc2c1C(=O)c1ccc3ccccc3c1C2=O | 72.2 | . | .
COc1ccc(NC(=O)CCn2c(=S)[nH]c3ccccc3c2=O)cc1 | 85.7 | . | .
Cc1onc(-c2ccccc2Cl)c1C(=O)NCc1ccc2c(c1)cc(C)n2C | 53.1 | . | .
Cc1ccc(NC2=C(NCCO)C(=O)c3ccccc3C2=O)cc1 | 78.1 | . | .
CCOC(=O)C1CCN(c2cc3c(cc2NC(=O)c2ccccc2OCC)n(C)c(=O)n3C)CC1 | 40.4 | . | .
CN1CCN(c2ccc(S(=O)(=O)N3CCCCC3)cc2NC(=O)/C=C/c2ccc(Cl)c([N+](=O)[O-])c2)CC1 | 51.2 | . | .
COc1cc(/C=C/C(=O)OCC(=O)Nc2cc(C)c(C)cc2[N+](=O)[O-])ccc1O | -70.6* | -3.1 | -27.1
CCN(Cc1ccncc1)C(=O)c1ccc(Br)o1 | -613.1* | -0.6 | 8.1
CN(C=[N+](C)C)c1cccc2c1C(=O)c1ccccc1C2=O | 43.0 | . | .
Cn1c(=O)nc2n(Cc3ccccc3)c3ccccc3cc-2c1=O | -172.3* | 2.4 | 14.2
Cc1ccc(C)c(NC(=S)Nc2cccc3cnccc23)c1 | 95.7 | . | .
CCc1noc(C)c1C(=O)N1CCN(S(=O)(=O)c2c(C)cc(C)cc2C)CC1 | 57.3 | . | .
COc1ccc(NC(=O)[C@@H](NC(=O)N2C[C@H]3C[C@@H](C2)c2cccc(=O)n2C3)C(C)C)cc1OC | 61.7 | . | .
Cc1ccc(-c2nc3ncccn3c2NC(=O)C2CC2)cc1 | -51.8* | -0.5 | 13.2
CCc1cc2c(=O)nc3n(c2s1)Cc1ccccc1/C3=C(/O)c1cccc([N+](=O)[O-])c1 | -198.2* | -0.3 | 23.9
O=C(c1ccc(Cn2c(=O)[nH]c3ccccc3c2=O)cc1)N1CCN(c2ccc(Cl)cc2)CC1 | 41.4 | . | .
CC(C(=O)O)N1C(=O)/C(=C/C=C/c2ccco2)SC1=S (configuration not stated) | 47.0 | . | .
COc1ccc(C[C@H]2CN3C(=NC[C@@H]3C(C)C)N2C[C@H](C)NC(=O)c2ccc(C)c(Br)c2)cc1 | 48.1 | . | .
O=C(O)c1cccc(NC2=C(N3CCOCC3)C(=O)c3ccccc3C2=O)c1 | 84.4 | . | .
COc1ccc(CCn2c(N)c(C(=O)NCc3ccco3)c3nc4ccccc4nc32)cc1OC | 62.8 | . | .
Cc1cccc(C)c1NC(=O)Cn1cc(C=O)c2ccccc21 | -251.3* | -0.5 | -42.5* | Fluor interf act=>100
O=C1C(NS(=O)(=O)c2ccc(Cl)cc2)=C(N2CCCCC2)C(=O)c2ccccc21 | 71.8 | . | .
SMILES | Apaf-1 act | Rh110 act interf | Apaf-1 act conf | others
N#Cc1nc(-c2ccc(OCc3ccc(Cl)cc3)cc2)oc1N1CCC(C(N)=O)CC1 | -82.1* | 2.0 | -96.4* | Fluor interf act=>100
COc1ccc(NC(=S)Nc2ccccn2)c(OC)c1 | -48.0* | -0.2 | 17.0
C=C(C)C(=O)Nc1cccc(C2=NOC3(C2)C[C@@H](C(N)=O)N(C(=O)c2ccc(Cl)cc2)C3)c1 (some centres not stated) | -204.2* | 12.0 | -126.6* | Fluor interf act=>100
COc1ccc(NC(=S)Nc2cccc3ccccc23)cc1OC | 82.9 | . | .
Nc1ccc(Oc2ncccn2)cc1 | 43.5 | . | .
Cc1cc(N2CCN(C)CC2)ccc1NC(=O)c1ccc(-c2ccc(Cl)cc2)o1 | 41.7 | . | .
COc1cccc2c1C(=O)c1c(O)c3c(c(O)c1C2=O)C[C@@](O)(C(=O)CO)C[C@@H]3O[C@H]1C[C@H](N)[C@H](O)[C@H](C)O1 | 57.7 | . | .
CC(CCC(C)C(C)(C)C)[C@@H]1CC[C@H]2C3C[C@H](OS(O)(=S)=S)[C@H]4C[C@H](OS(O)(=S)=S)[C@@H](OS(O)(=S)=S)C[C@]4(C)[C@H]3CC[C@]12C (some centres not stated) (tested in a mixture with another compound) | 86.8 | . | .
CC(C)(C)c1ccc(OCCOc2ccc(C(C)(C)C)cc2NC=O)c(NC=O)c1 | 41.3 | . | .
COc1cccc(NC(=O)c2cc(C(=O)Nc3cccc(OC)c3)n(C)n2)c1 | 41.0 | . | .
COc1cc(Cl)c(NC2=CC(=O)C(=O)c3ccccc32)c(OC)c1 | 91.9 | . | .
COc1cc(NC(=O)c2ccnc(N)c2)cc(C(=O)Nc2cccc(C(F)(F)F)c2)c1 | -260.8* | 12.8 | 15.3
S=C(NCCc1ccc(Cl)cc1)NCc1ccco1 | -154.0* | 2.8 | 14.7
C=CCn1c(N)c(C(=O)NCC2CCCO2)c2nc3ccccc3nc21 (configuration not stated) | 77.7 | . | .
CCN(c1ccccc1)S(=O)(=O)c1ccc(Cl)c(NC(=O)CN2CCN(C)CC2)c1 | 51.5 | . | .
Cc1ccc2c(c1)c1cccc3c1n2CCN3CCC(N)=O | 51.3 | . | .
